From PubChem BioAssay
TAAR1 agonist: human TAAR1 agonists, primary screen, Fluo-8 calcium fluorescence, CHO RD-HGA16 cells | vehicle wells 0%, saturating PEA agonist 100% | AID 624467, 2012 | Trace amine-associated receptor 1 (Homo sapiens), Q96RJ0 | activation, % at 3 µM | 360,000 tested, 0.99% active;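 active = activation above the mean activation of all test compounds in the run plus 3 SD, cut at about 38% in these data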
Target sequence (Q96RJ0 whole entry, looked up): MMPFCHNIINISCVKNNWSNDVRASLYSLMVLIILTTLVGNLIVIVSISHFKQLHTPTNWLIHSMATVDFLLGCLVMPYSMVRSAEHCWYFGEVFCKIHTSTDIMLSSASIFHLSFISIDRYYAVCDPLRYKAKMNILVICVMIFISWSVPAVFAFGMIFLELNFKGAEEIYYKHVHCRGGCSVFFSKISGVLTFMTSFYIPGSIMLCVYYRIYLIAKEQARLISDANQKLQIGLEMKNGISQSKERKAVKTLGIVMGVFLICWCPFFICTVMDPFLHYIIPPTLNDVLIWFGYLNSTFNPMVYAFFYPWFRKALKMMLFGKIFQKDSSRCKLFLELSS
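Repeats: no replicates (n 1) | Material: CHO-derived RD-HGA16 cells with stable Gα16 and human TAAR1 | Technique: Kinetic Fluo-8 calcium fluorescence | Schedule: 17-24 h seeding, 75 min 37 °C dye, 30 min RT | Evaluation: % activation from peak over basal fluorescence ratio, DMSO-to-PEA scaled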
TAAR1 antagonist: human TAAR1 antagonists, primary screen, Fluo-8 calcium fluorescence, CHO RD-HGA16 cells. 360,000 tested, 1.5% active. inhibition, % at 3 µM. antagonist. Trace amine-associated receptor 1 (Homo sapiens), Q96RJ0;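 active = inhibition above a per-plate cutoff, the mean inhibition of test compounds on that plate plus 3 SD, cut at about 49% in these data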;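 note: 0% = DMSO plus EC80 beta-PEA response and 100% = DMSO alone without agonist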
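Assay system: RD-HGA16 CHO cells with stable hTAAR1 and Gα16 / Reagent: EC80 β-phenethylamine stimulus / Doses: 3 µM, single point / Timing: dye loading 75 min at 37 °C, then 30 min room temperature / Measured by: Fluo-8 intracellular calcium dye fluorescence, real-time kinetic reads / Controls: vehicle wells and EC80 agonist wells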
CHO parental Ca: ATP-evoked calcium signal inhibitors, parental CHO, primary screen, counter-screen for OX1R antagonist project, cell-based, fluorescence, Fluo-8 calcium dye. parental CHO-K1, ATP-induced calcium, Fluo-8 fluorescence. inhibition, % at 5.6 µM. 330,000 tested, 0.63% active;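 active = inhibition above that plate's mean sample inhibition plus 3 SD, cut at about 26% in these data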;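 note: 0% = ATP-challenged DMSO wells and 100% = DMSO wells without ATP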
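Assay system: untransfected parental CHO cell line. Also added: ATP agonist challenge. Dosing: one dose, 5.6 µM nominal. Measured by: Fluo-8 fluorescence. Read-out: % inhibition. Benchmarks: ATP wells versus no-ATP DMSO wells. Repeats: no replicates.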
OX1R antag-1: OX1R (HCRTR1) antagonists, primary screen, fluorescence, CHO/OX1R cells, Fluo-8 calcium, orexin A; inhibition, % at 5 µM; 330,000 tested, 0.43% active; Fluo-8 calcium fluorescence; Orexin/Hypocretin receptor type 1 (Homo sapiens), O43613; AID 434989, 2010;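 active = inhibition above its plate's threshold, mean inhibition of all tested compounds on the plate plus 3 SD, cut at about 37% in these data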;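 note: 0% = orexin A challenge wells and 100% = SB-334867-A antagonist wells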
OX1R antag-2: antagonists of human orexin 1 receptor (OX1R) | 330,000 tested, 1.8% active | OX1R-expressing cells, FRET antagonist read-out | Orexin/Hypocretin receptor type 1 (Homo sapiens), O43613 | inhibition, % at 6.6 µM; in the data active = inhibition mostly above about 38%, no sharp cut-off; inactive = mostly below about 40%;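 note: 0% = agonist challenge alone and 100% = reference antagonist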
GPR7 antagonist: GPR7 receptor antagonists, primary screen, cell-based, fluorescence, single concentration; Neuropeptides B/W receptor type 1 (Homo sapiens), P48145; GPR7-expressing cells, fluorescence antagonist assay; inhibition, % at 4.4 µM; 290,000 tested, 1.1% active; in the data active = inhibition above about 16%, passing the limit was not always enough;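 note: cells stimulated with the agonist NPW; 0% = agonist with vehicle and 100% = vehicle without agonist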
Target sequence (P48145 whole entry, looked up): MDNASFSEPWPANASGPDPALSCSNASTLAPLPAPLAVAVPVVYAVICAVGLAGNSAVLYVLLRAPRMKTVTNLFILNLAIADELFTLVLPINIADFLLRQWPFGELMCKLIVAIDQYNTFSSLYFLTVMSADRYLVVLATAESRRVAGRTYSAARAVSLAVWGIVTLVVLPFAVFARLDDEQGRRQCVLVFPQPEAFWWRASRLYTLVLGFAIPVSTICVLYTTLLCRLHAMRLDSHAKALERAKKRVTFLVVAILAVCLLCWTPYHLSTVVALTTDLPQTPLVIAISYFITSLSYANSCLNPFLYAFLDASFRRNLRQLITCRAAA
The depositor's hits bear a star; . = not tested or not shown. In the library only some 4.6% were active in any assay of this set; here they are far more common.

SMILES	TAAR1 agonist	TAAR1 antagonist	CHO parental Ca	OX1R antag-1	OX1R antag-2	GPR7 antagonist
O=C(O)CC1(CC(=O)Nc2cc(C(F)(F)F)cc(C(F)(F)F)c2)CCCCC1	2	-30	-2	2	42*	-4
Cc1ccc(CC(=O)Nc2nc3ccccc3s2)cc1	19	4	-18	-15	21	9
c1ccc2c(c1)ccn1c(Cc3ccsc3)c(C3CCCCC3)nc21	2	-12	.	.	.	.
COc1ccc(C(=O)NNC(=O)c2cc3cccc(OC)c3oc2=O)cc1	14	-7	-5	-16	50*	3
CC(=O)Nc1ccc(NC(=O)COc2cccc3c2OC(C)(C)C3)cc1	2	-1	-23	-11	7	-9
Cc1ccccc1Cn1nc(C)c(NC(=O)C2c3ccccc3Oc3ccccc32)c1C	39*	6	-6	-2	24	-4
Cc1cc(/C=N/n2cnnc2)c(C)n1-c1ccc(OCc2ccccc2F)cc1	14	29	56*	20	23	9
CC1(C)CC(=O)C(C=NCC(N)=O)=C(O)C1	3	-13	-10	-6	4	-8
CC(=O)c1c(C)[nH]c(C(=O)COC(=O)C2(C)CC2(Cl)Cl)c1C (stereo unspecified)	17	56*	-6	16	6	.
O=C(NCCCNC(=O)c1ccco1)c1ccc(F)cc1	1	-13	-6	-8	21	-1
COc1ccc(Nc2ccc(C(=O)O)cc2[N+](=O)[O-])cc1	3	12	1	-23	55*	-6
CC(=O)[C@H]1[C@H](c2cccc(Cl)c2)C(C#N)(C#N)[C@@H]2c3ccccc3C=CN21	.	.	-7	-15	22	2
Cc1nc(SC2CC(=O)N(c3ccccc3)C2=O)n[nH]1 (stereo unspecified)	6	-6	-2	0	-4	-4
COc1ccc(CNC(=O)C2CCN(S(=O)(=O)c3ccc(Br)s3)CC2)cc1	2	18	-4	-23	4	-12
CC(=O)Nc1ccc(NC(=O)c2ccc(COc3ccccc3Br)o2)cc1	4	11	.	.	.	15
COC(=O)c1cn[nH]c1NC(=S)Nc1ccc(Cl)c(Cl)c1	13	10	13	12	20	5
O=C1c2cccc3cccc(c23)C(=O)N1c1nccs1	5	1	-1	-17	30	-3
O=C(C(=O)N1CCN(c2ccncc2)CC1)c1cccc(Br)c1	4	-14	.	.	.	.
CCCc1c(-c2ccccc2Br)ncn1Cc1ccccc1OC	2	10	.	.	.	.
COc1ccc(CNC(=O)[C@]2(C)CCC[C@@]3(C)C4CC[C@@]5(C)C[C@]4(CCC32)CC5=O)cc1 (stereo partly specified)	14	49*	-26	-20	-5	.
CN(C)CCOc1ccc(-c2c(-c3ccccc3)sc3ccccc23)cc1	27	42	49*	64*	10	.
COc1ccccc1N1C(=O)c2cccc3c(C(=O)O)ccc(c23)C1=O	0	13	-2	0	38*	-2
O=C(NCC1CCCO1)c1ccc(COCC(F)(F)C(F)F)cc1 (stereo unspecified)	-2	-8	-1	-6	10	17*
Cc1ccc(OCCNC(=O)[C@H]2O[C@@H](n3cnc4c(N)ncnc43)[C@H](O)[C@@H]2O)cc1C	1	11	.	.	.	.
CCCOc1ccc(F)cc1-c1cc(C(=O)NCc2cccc(C(F)(F)F)c2)[nH]n1	-1	23	.	.	.	.
SMILES	TAAR1 agonist	TAAR1 antagonist	CHO parental Ca	OX1R antag-1	OX1R antag-2	GPR7 antagonist
COc1ccc(CN2C(=O)[C@H]3Cc4c([nH]c5ccccc45)C(C)(C)N3C2=O)cc1	18	56*	-7	-3	12	.
O=[N+]([O-])c1ccc(/C=[N+](\[O-])CCO)o1	0	-4	-7	-14	47*	-5
C=CC[C@]12C[C@@]3(O[C@H](c4ccccn4)N=C3C[C@H](c3ccc(OC)cc3)[C@H]1C)N(C1CCN(Cc3ccccc3)CC1)C2=O	2	-53	.	.	.	.
COc1ccc(CCNC(=O)COC(=O)/C=C/c2ccc3c(c2)OCO3)cc1	8	7	32*	-21	20	.
O=C(C(=O)N1CCC(CNS(=O)(=O)c2ccccc2)CC1)c1cc2ccccc2o1	4	-25	.	.	.	.
CC1CCC2(CC1)NC(=O)N(CC(=O)NC(=O)Nc1ccc3c(c1)OCCO3)C2=O (stereo unspecified)	-1	-7	-20	-18	24	20*
CC(C)COP(=O)(OCC(C)C)C(Nc1ccccc1)c1ccccc1 (stereo unspecified)	6	17	-24	-27	23	7
CC(C)Oc1cccc(-c2cc(C(=O)N3CCN(c4ncccn4)CC3)c3ccccc3n2)c1	33	52*	-3	-17	15	1
Cc1cccc(Nc2nc(N)nc(N)c2N=O)c1	45*	-56	.	.	.	.
COc1cc(NC(=O)N2CCc3nc(Nc4cc(Cl)cc(Cl)c4)ncc3C2)cc(OC)c1OC	0	37	.	.	.	.
O=C(Nc1ccncc1)c1ccc2c(c1)C(=O)N(C1CCCCC1)C2=O	32	45	51*	43	45	1
CSCC[C@H](NC(=O)Cc1c(C)c2cc3c(C)c(C)oc3cc2oc1=O)C(=O)N[C@@H](C(=O)O)c1ccccc1	0	-2	.	.	.	.
COc1ccc(CCC(=O)Nc2nc3ccccc3[nH]2)cc1	10	21	70*	21	-1	-13
Cc1ccc(C(=O)N/C(=C\c2ccco2)C(=O)NCCc2c[nH]c3ccccc23)cc1	1	7	-11	5	36	-10
O=c1c2ccccc2c(/C=N/NS(=O)(=O)c2ccccc2)c(O)n1-c1ccccn1	15	14	-7	-3	18	-7
N#Cc1nccnc1S(=O)(=O)c1cccs1	1	29	44*	31	109*	18*
CCOc1ccc(Cn2nnc(C(=O)NCc3ccc(OC)cc3)c2N)cc1	50*	13	-3	4	15	0
Cc1ccnc(NC(=O)c2ccc([N+](=O)[O-])s2)c1	4	-16	3	-9	70*	7
CCCc1nc2ccccc2c(C(=O)OCC(=O)N2CCc3ccccc32)c1CC	0	52*	-16	-20	8	-20
